Columns and labels:
[1] = Volume of distribution at steady state in Sprague-Dawley rat at 5 mg/kg, iv measured after 0.25 to 24 hrs by LC-MS/MS analysis; format: ADME, organism-based; settings: in vivo, time 0.25-24 hrs, read-out: Vdss
[2] = molecular target: T1, Hepatitis C virus serine protease, NS3/NS4A (Hepatitis C virus, UniProt A3EZI9+D2K2A8); experiment: Inhibition of HCV GT-3a NS3/4a protease using Ac-DE-D(Edans)-EE-Abu-c-[COO]-AS-K(Dabcy1)-NH2 preincubated for 1 hr followed by substrate addition; format: protein-complex assay, Hepatitis C virus subtype 3a
[3] = Oral bioavailability in Sprague-Dawley rat at 10 mg/kg measured after 0.25 to 24 hrs by LC-MS/MS analysis; format: ADME, organism-based; settings: in vivo, time 0.25-24 hrs
[4] = Tmax in Sprague-Dawley rat at 10 mg/kg, po measured after 0.25 to 24 hrs by LC-MS/MS analysis; format: ADME, organism-based; settings: in vivo, time 0.25-24 hrs
Hepatitis C virus [5] = experiment: Antiviral activity against HCV genotype 1b harboring A156T mutant infected in human Huh7 cells incubated for 96 hrs by luciferase assay; format: functional, organism-based, Hepacivirus hominis; settings: subtype 1b, Huh-7, 96 h
Outline: (§1)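 Con1 (GT-1b) luciferase reporter replicon carrying the H77 (GT-1a) NS3 protease region, with the mutation introduced by megaprimer site-directed mutagenesis. Cured Huh7 cells were grown in DMEM with 10% heat-inactivated FBS and 0.1 mM non-essential amino acids, electroporated with replicon RNA transcripts, and kept with serially diluted inhibitor. EC50 was taken directly from the inhibition curves.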

[6] = Cmax in Sprague-Dawley rat at 10 mg/kg, po measured after 0.25 to 24 hrs by LC-MS/MS analysis; format: ADME, organism-based; parameters: route oral, time 0.25-24 hrs, dose 10 mg/kg; settings: in vivo
[7] = Clearance in Sprague-Dawley rat at 5 mg/kg, iv measured after 0.25 to 24 hrs by LC-MS/MS analysis; format: ADME, organism-based; settings: in vivo, time 0.25-24 hrs
Hepatitis C virus [8] = experiment: Antiviral activity against HCV genotype 1b infected in human Huh7 cells incubated for 96 hrs by luciferase assay; format: functional, organism-based, Hepacivirus hominis; settings: Huh-7, 96 h
Outline: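 Con1 (GT-1b) luciferase reporter replicon carrying the H77 (GT-1a) NS3 protease region, either WT or with A156T or D168A introduced by megaprimer mutagenesis. Cured Huh7 cells grown in DMEM with 10% heat-inactivated FBS and 0.1 mM non-essential amino acids. Cells electroporated with replicon RNA and kept with serially diluted inhibitor.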

Hepatitis C virus [9] = experiment: Antiviral activity against HCV genotype 1b harboring D168A mutant infected in human Huh7 cells incubated for 96 hrs by luciferase assay; format: functional, organism-based, Hepacivirus hominis; settings: subtype 1b, Huh-7, 96 h; outline: as §1
[10] = Half life in Sprague-Dawley rat at 5 mg/kg, iv measured after 0.25 to 24 hrs by LC-MS/MS analysis; format: ADME, organism-based; settings: in vivo, time 0.25-24 hrs
[11] = molecular target: T1, Hepatitis C virus serine protease, NS3/NS4A; experiment: Inhibition of HCV GT-1a NS3/4a protease using Ac-DE-D(Edans)-EE-Abu-c-[COO]-AS-K(Dabcy1)-NH2 preincubated for 1 hr followed by substrate addition; format: protein complex, Hepatitis C virus subtype 1a
[12] = AUC(0 to 24 hrs) in Sprague-Dawley rat at 5 mg/kg, iv measured after 0.25 to 24 hrs by LC-MS/MS analysis; format: ADME, organism-based; parameters: route intravenous, dose 5 mg/kg, time 0.25-24 hrs; settings: in vivo
[13] = Half life in Sprague-Dawley rat at 10 mg/kg, po measured after 0.25 to 24 hrs by LC-MS/MS analysis; format: ADME, organism-based; settings: in vivo, time 0.25-24 hrs
Hepatitis C virus [14] = experiment: Antiviral activity against HCV genotype 3a infected in human Huh7.5 cells incubated for 72 hrs by luciferase assay; format: functional, organism-based, Hepacivirus hominis; settings: subtype 3a, Huh7.5, 72 h
Outline: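 Huh7.5 cells stably harboring the GT-3a replicon S52/SG-Feo SHI, seeded at 8,000 cells/well. Cells lysed in 1X Passive Lysis Buffer and luciferase activity measured. EC50 taken from drug inhibition curves.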

Row | Compound | Vd [1] [L/kg] | Ki [2] [nM] | bioavailability [3] [%] | Tmax [4] [h] | EC50 (Hepatitis C virus [5]) [nM] | Cmax [6] [nM] | clearance [7] [mL/min/kg] | EC50 (Hepatitis C virus [8]) [nM] | EC50 (Hepatitis C virus [9]) [nM] | half-life [10] [h] | Ki [11] [nM] | AUC(0-t) [12] [µM·h] | half-life [13] [h] | EC50 (Hepatitis C virus [14]) [nM]
1 | COc1ccc2nc(C)c(O[C@@H]3C[C@H]4C(=O)N[C@]5(C(=O)NS(=O)(=O)C6(C)CC6)C[C@H]5/C=C/CCCCC[C@H](NC(=O)OC5(C(F)(F)F)CCCC5)C(=O)N4C3)nc2c1 | 3.9 | 104 | 11 | 3 | 6.2 | 110 | 37 | 0.3 | 20 | 5.3 | 1.3 | 2.7 | 4.9 | 130
2 | COc1ccc2nc(C)c(O[C@@H]3C[C@H]4C(=O)N[C@]5(C(=O)NS(=O)(=O)C6(C)CC6)C[C@H]5/C=C/CCCCC[C@H](NC(=O)OC(C)(C)C)C(=O)N4C3)nc2c1 | 3.5 | 119 | 10 | 1.4 | 2.1 | 180 | 51 | 0.6 | 2.2 | 5.2 | 3.6 | 2.2 | 3 | 300

Source: ChEMBL document CHEMBL4828740, “Discovery of Quinoxaline-Based P1-P3 Macrocyclic NS3/4A Protease Inhibitors with Potent Activity against Drug-Resistant Hepatitis C Virus Variants” (J Med Chem, 2021)
